Measured values taken from ChEMBL document CHEMBL5252639, “Exploration of cytotoxic potential and tubulin polymerization inhibition activity of cis-stilbene-1,2,3-triazole congeners” (RSC Med Chem, 2023).
pIC50: −log10 of the molar value. Activity calls are given as the source filed them. The rule behind the calls is not given here.

Tests used:
A549 = test: Cytotoxicity against human A549 cells assessed as inhibition of cell growth measured for 24 hrs by MTT assay; assay type: functional, cell-based; settings: A549, 24 h
Outline: (§1)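 Cells were kept at 37 °C with 5% CO2 in suitable medium with 10% FBS and 1% antibiotic-antimycotic, and passaged at 80-90% confluency using 0.25% trypsin/1 mM EDTA. They were seeded at 1×10^3–4×10^3 cells/well and attached overnight. Compounds came from 10 mM DMSO stocks diluted in medium and were applied for 24 h. MTT (0.5 mg/mL) was added for 4 h at 37 °C, formazan was dissolved in DMSO, and absorbance was read at 570 nm.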

BT-474 = test: Cytotoxicity against human BT-474 cells assessed as inhibition of cell growth measured for 24 hrs by MTT assay; assay type: functional, cell-based; settings: BT-474, 24 h; outline: as §1
B16-F10 = test: Cytotoxicity against mouse B16-F10 cells assessed as inhibition of cell growth measured for 24 hrs by MTT assay; assay type: functional, cell-based; settings: B16-F10, 24 h; outline: as §1
HCT-116 [1] = test: Cytotoxicity against human HCT-116 cells assessed as inhibition of cell growth measured for 24 hrs by MTT assay; assay type: functional, cell-based; settings: HCT-116, 24 h; outline: as §1
[2] = Cytotoxicity against human HaCaT cells assessed as inhibition of cell growth measured for 24 hrs by MTT assay; assay type: toxicity, cell-based; outline: as §1
HCT-116 [3] = test: Induction of morphological change in human HCT-116 cells assessed as change in cell shape incubated for 24 hrs by phase contrast microscopic analysis; assay type: functional, cell-based; settings: dose 1.62-6.5 µM
Outline: (§2)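 HCT-116 plated at 1 × 10^6 cells/mL in RPMI + 10% FBS and allowed to adhere 24 h at 37 °C, 5% CO2. […] After 24 h, morphology imaged by phase-contrast microscopy at 20X.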

HCT-116 [4] = test: Induction of morphological change in human HCT-116 cells assessed as cell detachment incubated for 24 hrs by phase contrast microscopic analysis; assay type: functional, cell-based; outline: as §2
HCT-116 [5] = test: Induction of apoptosis in human HCT-116 cells assessed as cell fragmentation measured for 24 hrs by DAPI staining based microscopic analysis; assay type: functional; settings: dose 1.62-6.5 µM
Outline: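 Cells were seeded at 1×10^6 cells/well in 24-well plates and cultured 24 h. […] After PBS washing they were fixed in 4% paraformaldehyde for 30 min, permeabilized with 0.1% Triton X for 15 min, and stained with 1 µM DAPI for 15 min. Imaging used fluorescence microscopy (ex 350/em 460 nm) at 20X.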

HCT-116 [6] = test: Induction of apoptosis in human HCT-116 cells assessed as horseshoe shaped nuclei measured for 24 hrs by DAPI staining based microscopic analysis; assay type: functional, cell-based; settings: dose 1.62-6.5 µM
Outline: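 Then PBS wash, 4% paraformaldehyde fixation 30 min, 0.1% Triton X permeabilisation 15 min, 1 µM DAPI 15 min, PBS wash. Imaged by fluorescence microscopy (ex 350/em 460 nm), 20X.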

HCT-116 [7] = test: Induction of apoptosis in human HCT-116 cells assessed as formation of membrane blebs at 1.62 uM measured for 24 hrs by AO/EB staining based microscopic analysis; assay type: functional, cell-based
HCT-116 [8] = test: Induction of apoptosis in human HCT-116 cells assessed as cell rounding at 1.62 uM measured for 24 hrs by AO/EB staining based microscopic analysis; assay type: functional
HCT-116 [9] = test: Induction of apoptosis in human HCT-116 cells assessed as micronuclei formation at 3.25 to 6.50 uM measured for 24 hrs by AO/EB staining based microscopic analysis; assay type: functional, cell-based; settings: dose 3.25-6.5 µM
Outline: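 Media removed; acridine orange and ethidium bromide (10 µg/ml, equal volumes) added in 1 mL PBS. Imaged immediately by fluorescence microscopy (excitation 488 nm, emission 550 nm) at 20X.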

HCT-116 [10] = test: Induction of apoptosis in human HCT-116 cells assessed as early apoptotic cells at 1.62 uM measured after 24 hrs by Annexin V-FITC/propidium iodide staining based flow cytometry (reference value: 0.28%); assay type: functional
HCT-116 [11] = test: Induction of apoptosis in human HCT-116 cells assessed as late apoptotic cells at 1.62 uM measured after 24 hrs by Annexin V-FITC/propidium iodide staining based flow cytometry (reference value: 0.00%); assay type: functional
HCT-116 [12] = test: Induction of apoptosis in human HCT-116 cells assessed as necrotic cells at 1.62 uM measured after 24 hrs by Annexin V-FITC/propidium iodide staining based flow cytometry (reference value: 0.00%); assay type: functional
HCT-116 [13] = test: Induction of apoptosis in human HCT-116 cells assessed as early apoptotic cells at 3.25 uM measured after 24 hrs by Annexin V-FITC/propidium iodide staining based flow cytometry (reference value: 0.28%); assay type: functional
HCT-116 [14] = test: Induction of apoptosis in human HCT-116 cells assessed as late apoptotic cells at 3.25 uM measured after 24 hrs by Annexin V-FITC/propidium iodide staining based flow cytometry (reference value: 0.00%); assay type: functional
HCT-116 [15] = test: Induction of apoptosis in human HCT-116 cells assessed as early apoptotic cells at 6.50 uM measured after 24 hrs by Annexin V-FITC/propidium iodide staining based flow cytometry (reference value: 0.28%); assay type: functional; settings: dose 6.5 µM
HCT-116 [16] = test: Induction of cell cycle arrest in human HCT-116 cells assessed as accumulation of cells at G2/M phase at 3.25 uM measured after […] by PI staining based flow cytometry analysis relative to control (reference value: 15.61%); assay type: functional
HCT-116 [17] = test: Induction of cell cycle arrest in human HCT-116 cells assessed as accumulation of cells at G0/G1 phase at 6.50 uM measured after 48 hrs by PI staining based flow cytometry analysis relative to control (reference value: 70.34%); assay type: functional; settings: dose 6.5 µM
HCT-116 [18] = test: Induction of cell cycle arrest in human HCT-116 cells assessed as accumulation of cells at G2/M phase at 6.50 uM measured after 48 hrs by PI staining based flow cytometry analysis relative to control (reference value: 15.61%); assay type: functional; settings: dose 6.5 µM
Tubulin (Homo sapiens) [19] = target: T1, Tubulin (Homo sapiens) (UniProt P68371+Q9H4B7+P0DPH7+P68366+Q13509+Q71U36+P04350+Q3ZCM7+P07437+P68363+Q9BQE3+Q6PEY2+Q13885+Q9BVA1+Q9BUF5); test: Inhibition of tubulin polymerization in human HCT-116 cells at 3.25 uM measured after 1 hr relative to control; assay type: cell-based
Tubulin (Homo sapiens) [20] = target: T1, Tubulin (Homo sapiens); test: Inhibition of tubulin polymerization in human HCT-116 cells at 6.50 uM measured after 1 hr relative to control; assay type: cell-based; settings: dose 6.5 µM
HCT-116 [21] = test: Induction of cell cycle arrest in human HCT-116 cells assessed as accumulation of cells at S phase at 1.62 uM measured after 24 hrs by PI staining based flow cytometry analysis relative to control (reference value: 5.55%)
HCT-116 [22] = test: Induction of cell cycle arrest in human HCT-116 cells assessed as accumulation of cells at G2/M phase at 1.62 uM measured after 24 hrs by PI staining based flow cytometry analysis relative to control (reference value: 15.61%)
HCT-116 [23] = test: Induction of cell cycle arrest in human HCT-116 cells assessed as accumulation of cells at G0/G1 phase at 3.25 uM measured after 24 hrs by PI staining based flow cytometry analysis relative to control (reference value: 70.34%)

`COc1ccc(/C=C(/C(=O)OCc2cn(Cc3cc(F)ccc3F)nn2)c2ccc(OC)c(OC)c2)cc1OC` gave a pIC50 (A549) of 4.95, a pIC50 (BT-474) of 4.89 and a pIC50 (B16-F10) of 4.82. The pIC50 (HCT-116 [1]) was 5.49, the IC50 at 24 h [2] was 72.2 µM and the Activity (HCT-116 [3]) was “Dose-Dependent Effect”. For the same molecule, the Activity (HCT-116 [4]) was “Dose-Dependent Effect”, the Activity (HCT-116 [5]) was “Dose-Dependent Effect” and the Activity (HCT-116 [6]) was “Dose-Dependent Effect”. For the same molecule, the Activity (HCT-116 [7]) was “Active”, the Activity (HCT-116 [8]) was “Active” and the Activity (HCT-116 [9]) was “Active”. It also gave an Activity (HCT-116 [10]) of 18.1%, an Activity (HCT-116 [11]) of 0.16% and an Activity (HCT-116 [12]) of 0.52%. It also gave an Activity (HCT-116 [13]) of 13.51%, an Activity (HCT-116 [14]) of 25.22% and an Activity (HCT-116 [15]) of 10.71%. It also gave an Activity (HCT-116 [16]) of 38.72%, an Activity (HCT-116 [17]) of 38.48% and an Activity (HCT-116 [18]) of 46.89%. The inhibition (Tubulin (Homo sapiens) [19]) was 36.5%, the inhibition (Tubulin (Homo sapiens) [20]) was 65.2% and the Activity (HCT-116 [21]) was 7.32%. It also gave an Activity (HCT-116 [22]) of 22.06% and an Activity (HCT-116 [23]) of 50.62%.
